Measurements from ChEMBL document CHEMBL2331443, “Synthesis and biological evaluation of a new class of 4-aminoquinoline-rhodanine hybrid as potent anti-infective agents” (Eur J Med Chem, 2013).
Converted amounts (≈) assume the structure as drawn.

Assays:
Plasmodium falciparum [1] = assay: Antimalarial activity against Plasmodium falciparum K1 assessed as parasite growth inhibition after 72 hrs by MSF assay; type: functional, organism-based; settings: K1, 72 h
Procedure, shortened: (§1)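 P. falciparum cultures in RPMI-1640-FBS; DMSO stock 5 mg/ml diluted in medium, duplicate wells; 1.0% parasitized cell suspension at 0.8% parasitemia. Incubated 37 °C, 5% CO2 air mixture, 72 h. Lysis buffer with 2× SYBR Green I added, 1 h at 37 °C. Fluorescence read at 485 ± 20 nm excitation / 530 ± 20 nm emission; IC50 by logit regression.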

Plasmodium falciparum [2] = assay: Antimalarial activity against Plasmodium falciparum 3D7 assessed as parasite growth inhibition after 72 hrs by MSF assay; type: functional, organism-based; settings: 3D7, 72 h; procedure, shortened: as §1
Plasmodium yoelii = assay: Antimalarial activity against Plasmodium yoelii infected in erythrocytes assessed as inhibition of beta-hematin formation after 16 hrs by BHIA assay; type: functional, cell-free
Procedure, shortened: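 Plasma from infected animal blood at 50% parasitemia (cardiac puncture into 2.0% citrate, spun 5000 rpm, 10 min, 4 °C). Reaction in 1.0 mL: 100 mM sodium acetate pH 5.1, hemin as substrate, plasma, 1–20 µg compound; controls without compound. Triplicate, 37 °C, 16 h, rotary shaker. Pellet washed, dissolved in 2 N NaOH, absorbance 400 nm; IC50 by nonlinear regression of dose-response.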

[3] = Selectivity index, ratio of CC50 for african green monkey Vero cells to IC50 for Plasmodium falciparum K1; type: functional
[4] = tested on: Mycobacterium tuberculosis; assay: Antitubercular activity Mycobacterium tuberculosis H37Rv assessed as growth inhibition after 4 weeks; type: functional; settings: 672 h
Procedure, shortened: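 M. tuberculosis H37Rv from Lowenstein-Jensen culture, harvested in N-saline with 0.05% Tween-80 and made single-cell with glass beads. Working inoculum 2 × 10⁷ cfu/mL spread on drug-containing slanted solid medium. Incubated 37 °C for 4 weeks, watching for colonies. Drug-free tubes as control, isoniazid as reference. MIC taken as the lowest concentration giving complete growth inhibition at this inoculum.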

[5] = Cytotoxicity against mouse bone marrow derived macrophage assessed as growth inhibition after 48 hrs by MTS assay; type: cell-based
Procedure, shortened: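 Macrophages washed, plated at 10^5 cells per well in supplemented DMEM, 37 °C, 5% CO2, medium changed every 3rd day, used after 5 days. Compounds added in antibiotic-free, FBS-supplemented DMEM for 48 h at 37 °C, 5% CO2. MTS added for 2 h, absorbance 490 nm; DMSO wells taken as 100% survival.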

Vero = assay: Cytotoxicity against african green monkey Vero cells assessed as growth inhibition after 24 hrs by MTS assay; type: cell-based; settings: Chlorocebus sabaeus
Procedure, shortened: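 Vero cells plated at 20,000 per well in MEM with antibiotics + 10% FBS, allowed to adhere overnight at 37 °C, 5% CO2. Compound dilutions added in MEM + 10% FBS; known toxic compound positive control, DMSO negative control. After 24 h, MTS added, 2 h at 37 °C, absorbance 490 nm; DMSO wells taken as 100% survival.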

| SMILES | IC50 (Plasmodium falciparum [1]) [nM] | IC50 (Plasmodium falciparum [2]) [nM] | IC50 (Plasmodium yoelii) [µg/mL] | Ratio CC50/IC50 [3] | MIC [4] [µM] | IC50 [5] [nM] | IC50 (Vero) [nM] |
| --- | --- | --- | --- | --- | --- | --- | --- |
| O=C1/C(=C/c2ccccn2)SC(=S)N1CCNc1ccnc2cc(Cl)ccc12 | > 1100 | > 1170 | 16.5 (≈ 38.6 µM) | – | – | – | – |
| O=C1/C(=C/c2ccccc2)SC(=S)N1CCCCNc1ccnc2cc(Cl)ccc12 | 153 | 43.5 | 4.03 (≈ 8.88 µM) | 113.53 | – | – | – |
| O=C1CSC(=S)N1CCNc1ccnc2cc(Cl)ccc12 | 80.1 | 181 | 4.9 (≈ 14.5 µM) | 112.54 | – | – | – |
| CN(C)c1ccc(/C=C2\SC(=S)N(CCCNc3ccnc4cc(Cl)ccc34)C2=O)cc1 | 66.2 | 49.3 | 6.35 (≈ 13.1 µM) | 4195.05 | – | – | – |
| CCc1ccc(/C=C2\SC(=S)N(CCNc3ccnc4cc(Cl)ccc34)C2=O)cc1 | 95.7 | 42.7 | 6.73 (≈ 14.8 µM) | 17.51 | – | – | – |
| COc1cc(/C=C2\SC(=S)N(CCCCNc3ccnc4cc(Cl)ccc34)C2=O)cc(OC)c1OC | 70.1 | 43.1 | 3.93 (≈ 7.22 µM) | 110.08 | 12.5 (≈ 6.8 µg/mL) | – | – |
| O=C1/C(=C/c2ccccc2[N+](=O)[O-])SC(=S)N1CCCNc1ccnc2cc(Cl)ccc12 | 83.8 | 38.2 | 3.3 (≈ 6.8 µM) | 639.19 | 6.25 (≈ 3.03 µg/mL) | 70700 | > 100000 |
| O=C1/C(=C/c2ccc(F)cc2)SC(=S)N1CCCNc1ccnc2cc(Cl)ccc12 | 13.2 | 93.9 | 4.3 (≈ 9.39 µM) | 2083.58 | – | – | – |
| O=C1/C(=C/c2cccc([N+](=O)[O-])c2)SC(=S)N1CCCNc1ccnc2cc(Cl)ccc12 | 50.4 | 96 | 3.93 (≈ 8.1 µM) | 106.4 | – | – | – |
| COc1ccc(/C=C2\SC(=S)N(CCCCNc3ccnc4cc(Cl)ccc34)C2=O)c2ccccc12 | 284 | 280 | 4.05 (≈ 7.58 µM) | 356.27 | 6.25 (≈ 3.34 µg/mL) | > 100000 | > 100000 |
| O=C1/C(=C/c2ccc([N+](=O)[O-])cc2)SC(=S)N1CCCNc1ccnc2cc(Cl)ccc12 | 45.5 | 23.5 | 3.23 (≈ 6.66 µM) | 180.38 | – | – | – |
| CCc1ccc(/C=C2\SC(=S)N(CCCCNc3ccnc4cc(Cl)ccc34)C2=O)cc1 | 144 | 54.5 | 6.21 (≈ 12.9 µM) | 102.86 | – | – | – |
| O=C1/C(=C/c2ccco2)SC(=S)N1CCCCNc1ccnc2cc(Cl)ccc12 | 151 | 35 | 2.78 (≈ 6.26 µM) | 92.72 | 6.25 (≈ 2.77 µg/mL) | 70700 | > 100000 |
| O=C1/C(=C/c2ccc([N+](=O)[O-])cc2)SC(=S)N1CCCCNc1ccnc2cc(Cl)ccc12 | 88.8 | 40 | 17.3 (≈ 34.7 µM) | 3720.88 | – | – | – |
| O=C1/C(=C/c2ccccc2)SC(=S)N1CCNc1ccnc2cc(Cl)ccc12 | 104 | 58.7 | 8.21 (≈ 19.3 µM) | 29.16 | – | – | – |
| O=C1CSC(=S)N1CCCNc1ccnc2cc(Cl)ccc12 | 45.1 | 200 | 8.16 (≈ 23.2 µM) | 88.3 | – | – | – |
| CCN(CC)CCCC(C)Nc1ccnc2cc(Cl)ccc12 (stereo not drawn) [CHLOROQUINE] | – | – | 4.3 (≈ 13.4 µM) | – | – | – | – |
| NNC(=O)c1ccncc1 [ISONIAZID] | – | – | – | – | 0.217 (≈ 0.0298 µg/mL) | > 100000 | > 100000 |
| COc1cc(/C=C2\SC(=S)N(CCNc3ccnc4cc(Cl)ccc34)C2=O)cc(OC)c1OC | 59.3 | 34.8 | 7.31 (≈ 14.2 µM) | 88.79 | – | – | – |
| O=C1/C(=C/c2ccc([N+](=O)[O-])cc2)SC(=S)N1CCNc1ccnc2cc(Cl)ccc12 | 840 | 870 | 12.8 (≈ 27.1 µM) | 56.19 | – | – | – |
| O=C1/C(=C/c2ccncc2)SC(=S)N1CCCCNc1ccnc2cc(Cl)ccc12 | 308 | 93.5 | 6.3 (≈ 13.8 µM) | 60.39 | – | – | – |
| CN(C)c1ccc(/C=C2\SC(=S)N(CCCCNc3ccnc4cc(Cl)ccc34)C2=O)cc1 | 54.6 | 31 | 4.23 (≈ 8.51 µM) | 422.41 | – | – | – |
| CO[C@H]1/C=C/O[C@@]2(C)Oc3c(C)c(O)c4c(O)c(c(/C=N/N5CCN(C)CC5)c(O)c4c3C2=O)NC(=O)/C(C)=C\C=C\[C@H](C)[C@H](O)[C@@H](C)[C@@H](O)[C@@H](C)[C@H](OC(C)=O)[C@@H]1C [RIFAMPIN] | – | – | – | – | 0.243 (≈ 0.2 µg/mL) | > 100000 | > 100000 |
| O=C1CSC(=S)N1CCCCNc1ccnc2cc(Cl)ccc12 | 58.2 | 242 | 6.21 (≈ 17 µM) | 75.44 | 12.5 (≈ 4.57 µg/mL) | – | – |
| O=C1/C(=C/c2ccc(Cl)cc2)SC(=S)N1CCCNc1ccnc2cc(Cl)ccc12 | 94.2 | 76.5 | 3.26 (≈ 6.87 µM) | 442.83 | – | – | – |
| COc1cc(/C=C2\SC(=S)N(CCCNc3ccnc4cc(Cl)ccc34)C2=O)cc(OC)c1OC | 42.2 | 56 | 3.33 (≈ 6.28 µM) | 193.92 | – | – | – |
| COc1ccc(/C=C2\SC(=S)N(CCCNc3ccnc4cc(Cl)ccc34)C2=O)c2ccccc12 | 59.3 | 90.7 | 2.65 (≈ 5.1 µM) | 64.55 | – | – | – |
